Assay outcomes (PubChem BioAssay)
OX1R antag-1: human HCRTR1 antagonism. O43613. CHO/OX1R cells, Fluo-8 calcium fluorescence, orexin A. inhibition, % at 5 µM. actives 0.43% (n = 330,000). AID 434989;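 active means inhibition above its plate's threshold, mean inhibition of all tested compounds on the plate plus 3 SD, cut at about 37% in these data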
Target sequence (O43613 whole entry, looked up): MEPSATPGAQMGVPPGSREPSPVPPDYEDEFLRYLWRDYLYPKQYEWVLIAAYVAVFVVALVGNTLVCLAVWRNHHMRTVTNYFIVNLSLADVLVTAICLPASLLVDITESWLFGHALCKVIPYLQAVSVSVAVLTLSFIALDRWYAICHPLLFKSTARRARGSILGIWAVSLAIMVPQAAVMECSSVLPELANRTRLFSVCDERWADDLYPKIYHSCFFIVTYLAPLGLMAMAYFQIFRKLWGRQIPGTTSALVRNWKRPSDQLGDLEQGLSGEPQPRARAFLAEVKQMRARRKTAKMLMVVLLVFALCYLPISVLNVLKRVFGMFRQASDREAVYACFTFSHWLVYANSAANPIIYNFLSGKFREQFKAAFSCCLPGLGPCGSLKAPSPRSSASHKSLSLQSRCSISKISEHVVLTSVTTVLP
OXTR ag: human OXTR agonism | actives 0.32% (n = 320,000) | activation, % at 3 µM | CHO-OTR cells, Fluo-8 calcium fluorescence; normalized: DMSO 0%, oxytocin 100% | AID 2435;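 active means activation above the mean of all tested compounds plus 3 SD, cutoff set per screening run, cut at about 20% in these data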;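 further: peak over basal fluorescence ratio from a 100 s FLIPR kinetic read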
CHO parental Ca: signal in parental CHO cells, OX1R antagonist counter-screen; parental CHO-K1, ATP-induced calcium, Fluo-8 fluorescence; inhibition, % at 5.6 µM; actives 0.63% (n = 330,000);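 active means inhibition above that plate's mean sample inhibition plus 3 SD, cut at about 26% in these data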
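Assay system – parental CHO cells · Reagent – ATP stimulus · Detection – intracellular calcium via Fluo-8 no-wash fluorescent dye · Evaluation – percent inhibition of ATP-evoked calcium rise, normalized to controls · Controls – ATP wells versus no-ATP DMSO wells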
OXTR potentiate: potentiates the human oxytocin receptor response; actives 0.061% (n = 320,000); activation, % at 3 µM; CHO-OTR cells, Fluo-8 calcium fluorescence, potentiator mode; 0% = oxytocin EC15, 100% = EC100;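 active means activation above that plate's cutoff, the mean activation of tested compounds plus 3 SD, cut at about 6.6% in these data, passing the limit was not always enough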
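Measured by – Fluo-8 calcium dye fluorescence · Test system – human OTR in CHO cells · Dosing – one concentration, 3.0 µM compound · Controls – EC15 oxytocin alone as 0%, 75 nM oxytocin as 100% · Evaluation – normalized max/min fluorescence ratio, % activation · Timing – 6 min pre-incubation, 100 s read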
OX1R antag-2: antagonists of human orexin 1 receptor (OX1R). inhibition, % at 6.6 µM. actives 1.8% (n = 330,000). OX1R-expressing cells, FRET antagonist read-out; in the data active means inhibition mostly above about 38%, no sharp cut-off; inactive means mostly below about 40%
V1aR counter: V1a receptor agonism, counter-screen for OXTR agonists. P37288. CHO-V1R cells, Fluo-8 calcium fluorescence, agonist mode; 0% DMSO, 100% 3 nM vasopressin. activation, % at 3 µM. actives 0.25% (n = 320,000);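 active means activation above the mean activation of all tested compounds plus 3 SD, per screening run, cut at about 20% in these data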;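 further: signal is peak over basal fluorescence ratio across a 100 second FLIPR read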
A number is an active result; n = inactive; x = not tested or not shown; + = active, no number. Sampled rows, rich in hits. Any-hit rate of the full collection: about 2.7%.

SMILES	OX1R antag-1	OXTR ag	CHO parental Ca	OXTR potentiate	OX1R antag-2	V1aR counter
CCCOc1ccc(C(=O)NC(=S)NNC(=O)c2c(-c3ccccc3)noc2C)cc1	69.7	93.2	39.3	n	n	106.0
COc1ccccc1N1CCN(CCCCOc2ccc(C)cc2C)CC1	n	n	n	n	n	n
CCOC(=O)C1=C(CC)Nc2ccccc2N=C1NC(=O)c1oc2ccccc2c1C	n	n	n	n	n	n
O=C(Nc1ccc2nsnc2c1)c1cccs1	n	n	n	n	n	n
O=C(c1ccc(S(=O)(=O)Nc2cccc(C(F)(F)F)c2)cc1)N1CCOCC1	n	n	n	n	n	n
O=C1C(=O)c2ccccc2C(O)=C1c1cccc([N+](=O)[O-])c1	n	n	n	n	52	n
CCCCC(=O)Nc1cnc(NC(=O)c2cccs2)cc1C	n	n	n	n	n	n
Cc1cc(C)n(CCNC(=O)c2cc(COc3ccc4ncccc4c3)on2)n1	n	n	n	n	n	n
O=S1(=O)c2cccc3cccc(c23)N1Cc1ccc(-c2nnco2)cc1	n	n	n	n	n	n
O=C(Cc1c(F)c(F)c(F)c(F)c1F)Nc1nc(-c2ccccc2)cs1	n	n	48	n	48	n
CCCCOc1ncnc2c1[nH]c1ccc(F)cc12	n	n	32	n	n	n
CCNc1ccc(C(=O)Nc2ccc3nc(C)sc3c2)cc1[N+](=O)[O-]	n	n	n	n	60.5	n
O=C(NCCc1ccccc1)C1CCCN(S(=O)(=O)c2cccc3nsnc23)C1 (configuration not stated)	n	n	n	n	n	n
COCCCN1C(=O)c2ccc(C(=O)NCc3ccccn3)cc2C1=O	n	n	n	n	39	n
COc1ccccc1NC(=O)COC(=O)c1ccc2c(c1)nc(C)n2-c1ccccc1	n	n	n	n	n	n
O=C(N/N=C/c1ccncc1)c1cccc([N+](=O)[O-])c1	n	n	n	n	56.9	n
COc1ccc(C(=O)c2ccc(N(C)C)cc2)c2ccccc12	58.2	n	32.8	n	n	n
Cc1cc(CN(C)C(=O)c2cc(COc3ccc4ncccc4c3)on2)on1	n	n	29	n	n	n
c1ccc(Nc2nc(-c3ccccc3)ns2)cc1	n	n	n	n	49.3	n
COc1ccc(NS(=O)(=O)c2ccc(-c3cnc(C4CC4)o3)cc2)cc1OC	n	n	55	n	n	n
O=C(NNc1ccnc2cc(Cl)ccc12)C1CCCCC1	n	n	34.6	n	n	n
COc1ccc(S(=O)(=O)N2CCN(c3c(C)cccc3C)CC2)cc1OC	n	n	45	n	n	n
Cc1cc(C(C#N)c2ccc(Cl)cc2)c(Cl)cc1NC(=O)c1cc(I)cc(I)c1O (configuration not stated)	n	n	47	n	62	n
O=C(Nc1cccc2cccnc12)c1cccc([N+](=O)[O-])c1	n	n	n	n	n	n
CCN(C[C@H]1N[C@@](CC)(C(=O)OC)[C@H]2C(=O)N(C)C(=O)[C@@H]12)C(=O)Nc1ccc(C)cc1	n	n	n	n	n	n
SMILES	OX1R antag-1	OXTR ag	CHO parental Ca	OXTR potentiate	OX1R antag-2	V1aR counter
O=C(Cc1ccc([N+](=O)[O-])cc1)Nc1cccc(C(F)(F)F)c1	n	n	28.0	n	n	n
Cc1cc(-c2ccc(N=Nc3c(S(=O)(=O)O)cc4cc(S(=O)(=O)O)cc(N)c4c3O)c(C)c2)ccc1N=Nc1c(S(=O)(=O)O)cc2cc(S(=O)(=O)O)cc(N)c2c1O	n	n	n	n	+	n
CCCN1CCCC[C@H]1C(=O)Nc1c(C)cccc1C	n	n	n	n	n	n
Cc1ccc(NC(=O)CSc2ncccn2)cc1S(=O)(=O)N1CCOCC1	n	n	n	n	n	n
Cc1ccnc(N2C(=O)c3ccccc3C2=O)c1	n	n	n	n	n	n
C=CCC1(CC=C)CCCN1C(=O)c1cc(COc2ccc(F)c(F)c2)on1	n	n	n	n	n	n
CCCCC(C(=O)NC(C)c1ccccc1)C(=O)NC(C)c1ccccc1 (configuration not stated)	n	n	n	n	57	n
CCN(CC)CC(=O)Nc1cccc(S(=O)(=O)N2CCCC2)c1	n	n	n	n	n	n
N#C/C(=C\c1coc2ccccc2c1=O)C(N)=S	n	n	n	n	n	n
CCOC(=O)C1=C(Cn2cnc3ccccc32)NC(=O)NC1c1cc(C)ccc1C (configuration not stated)	79	n	95	n	n	n
COc1ccccc1C(=O)Oc1ccc(C(C)(C)C)cc1	n	n	41	n	n	n
FC(F)(F)c1cc(-c2cccs2)nc2ncnn12	n	n	n	n	62.1	n
CCOC(=O)c1sc(NCCNc2nc(C)c(C(=O)OCC)s2)nc1C	n	n	n	n	n	n
O=C(OCC(O)COc1ccccc1)c1ccc([N+](=O)[O-])cc1 (configuration not stated)	n	n	n	n	n	n
Clc1ccc(-c2nnc(SCc3nc4ccccc4[nH]3)o2)c(Cl)c1	n	n	n	n	n	n
c1ccc(-c2nc3nonc3nc2-c2ccccc2)cc1	n	n	n	n	40	n
C=CCN(CC=C)S(=O)(=O)c1ccc(NC(=S)NC(=O)/C=C/c2ccc(C)cc2)cc1	n	n	36	n	n	n
Cc1cc(-c2nc3ccccc3o2)c2ccccc2n1	n	n	n	n	45	n
N#C/C(=N\Nc1ccc(S(=O)(=O)N2CCCCCC2)cc1)C(N)=S	n	n	n	n	49.2	n
Cc1cccc(NC(=O)CSc2nc3ccccc3nc2N2CCCC2)c1C	n	n	n	n	n	n
COc1ccc(CCN(C)C(=O)c2ccc(S(=O)(=O)NCc3ccco3)cc2)cc1OC	n	n	n	n	n	n
O=C(O)c1sccc1SCc1ccc(Cl)c(Cl)c1	n	n	n	n	n	22
O=C(CC1SC(=O)N(Cc2ccccc2Cl)C1=O)Nc1nccs1 (configuration not stated)	n	n	n	n	n	n
CN(C)S(=O)(=O)c1ccc(C(=O)N2CCN(S(=O)(=O)c3cccs3)CC2)cc1	n	n	n	n	n	n
Cc1cc(C)nc(SCc2ccc(C(=O)NNC(=O)Nc3cccc(Cl)c3)cc2)n1	n	n	n	n	n	n
Cc1ccc(Nc2c(-c3ccccn3)nc3ccc(C)cn23)cc1	n	n	36.4	n	n	n
Cc1[nH][nH]c(=O)c1N=Nc1ccc(F)cc1	n	n	n	n	n	n
c1ccc(Nc2nc(-c3ccccn3)cs2)cc1	n	n	n	n	76.6	n
